The source made the active and inactive calls. The rule behind the calls is not given here.
Columns and labels:
[1] = target: T1, Tyrosine-protein phosphatase non-receptor type 1 (Homo sapiens) (UniProt P18031); assay: Inhibition of PTP1B (unknown origin) expressed in CHO cells over-expressing human IR assessed as increase in insulin-mediated IR-beta phosphorylation preincubated for 2 hrs followed by insulin challenge for 10 mins by Western blotting analysis; format: cell-based
T1 sequence (whole entry): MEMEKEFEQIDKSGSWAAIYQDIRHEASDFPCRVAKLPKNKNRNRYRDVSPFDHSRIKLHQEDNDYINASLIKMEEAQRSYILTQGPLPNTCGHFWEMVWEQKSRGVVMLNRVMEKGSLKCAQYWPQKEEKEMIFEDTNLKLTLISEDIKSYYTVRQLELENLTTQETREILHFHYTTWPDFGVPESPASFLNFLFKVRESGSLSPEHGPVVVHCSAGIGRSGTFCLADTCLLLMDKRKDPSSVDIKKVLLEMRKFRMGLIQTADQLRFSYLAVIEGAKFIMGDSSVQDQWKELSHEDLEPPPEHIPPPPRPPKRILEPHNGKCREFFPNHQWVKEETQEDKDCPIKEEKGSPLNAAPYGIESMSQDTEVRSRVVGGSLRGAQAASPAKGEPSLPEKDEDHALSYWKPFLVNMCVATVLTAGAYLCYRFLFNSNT
How it was run: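 CHO cells overexpressing human IR, grown in Ham's F-12 with 10% FBS at 37 °C, 5% CO2. Cells were serum-starved 2 h, then exposed to compound for 2 h (0.2% DMSO vehicle; 1 mM sodium orthovanadate as positive control). They were then stimulated with 10 nM insulin for 10 min. Lysates were run on 8% SDS-PAGE and immunoblotted with anti-pTyr, using β-actin as the loading control.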

[2] = target: Receptor-type tyrosine-protein phosphatase F (Homo sapiens, UniProt P10586); assay: Inhibition of LAR (unknown origin)
[3] = target: T2, Tyrosine-protein phosphatase non-receptor type 1 (Rattus norvegicus) (UniProt P20417); assay: Inhibition of PTP1B in rat L6 cells assessed as insulin-stimulated 2-deoxy-[3H]-deoxy-glucose uptake at 10 uM preincubated for 2 hrs followed by insulin challenge for 30 mins; format: cell-based
T2 sequence (whole entry): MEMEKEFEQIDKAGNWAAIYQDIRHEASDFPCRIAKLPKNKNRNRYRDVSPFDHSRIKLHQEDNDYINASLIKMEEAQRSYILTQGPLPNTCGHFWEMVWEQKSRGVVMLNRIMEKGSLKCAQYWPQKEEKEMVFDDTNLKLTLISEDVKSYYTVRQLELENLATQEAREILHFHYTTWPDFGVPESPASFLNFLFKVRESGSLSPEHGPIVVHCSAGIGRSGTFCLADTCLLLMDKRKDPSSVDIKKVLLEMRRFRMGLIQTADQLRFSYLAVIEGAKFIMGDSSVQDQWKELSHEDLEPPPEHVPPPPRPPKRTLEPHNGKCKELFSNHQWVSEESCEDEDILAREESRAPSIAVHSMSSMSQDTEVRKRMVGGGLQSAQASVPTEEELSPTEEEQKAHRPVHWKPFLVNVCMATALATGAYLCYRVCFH
How it was run: (§1)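 Differentiated L6 myotubes were serum-starved 2 h, treated with compound, then stimulated with 10 nM insulin for 30 min. Cells were washed in HEPES-buffered saline, pH 7.4, and incubated 15 min with 2-deoxy-[3H]-glucose. After ice-cold PBS washes they were lysed in 0.1% Triton X-100 and radioactivity was counted. Data are averages of at least three independent replicates.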

[4] = target: T2, Tyrosine-protein phosphatase non-receptor type 1 (Rattus norvegicus); assay: Inhibition of PTP1B in rat L6 cells assessed as insulin-induced Akt phosphorylation at 20 uM preincubated for 2 hrs followed by insulin challenge for 10 mins by Western blotting analysis in presence of wortmannin; format: cell-based
How it was run: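 Differentiated L6 myotubes were pretreated with 250 nM wortmannin to block PI3K. They then received 20 μM compound for 2 h and were stimulated with or without 10 nM insulin. Akt phosphorylation was read by immunoblot of lysates with anti-phospho-Akt (Ser473).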

Homo sapiens = species: Homo sapiens; assay: Selectivity ratio of IC50 for TCPTP (unknown origin) to IC50 for GST-tagged PTP1B (unknown origin)
[5] = target: T3, Tyrosine-protein phosphatase non-receptor type 1 (Homo sapiens, UniProt P18031); assay: Inhibition of GST-tagged PTP1B (unknown origin) using pNPP as substrate measured for 2 mins by colorimetric analysis
T3 sequence (P18031 whole entry): T1 sequence (whole entry)

[6] = target: T4, M-phase inducer phosphatase 2 (Homo sapiens, UniProt P30305); assay: Inhibition of CDC25B (unknown origin)
T4 sequence (P30305 whole entry): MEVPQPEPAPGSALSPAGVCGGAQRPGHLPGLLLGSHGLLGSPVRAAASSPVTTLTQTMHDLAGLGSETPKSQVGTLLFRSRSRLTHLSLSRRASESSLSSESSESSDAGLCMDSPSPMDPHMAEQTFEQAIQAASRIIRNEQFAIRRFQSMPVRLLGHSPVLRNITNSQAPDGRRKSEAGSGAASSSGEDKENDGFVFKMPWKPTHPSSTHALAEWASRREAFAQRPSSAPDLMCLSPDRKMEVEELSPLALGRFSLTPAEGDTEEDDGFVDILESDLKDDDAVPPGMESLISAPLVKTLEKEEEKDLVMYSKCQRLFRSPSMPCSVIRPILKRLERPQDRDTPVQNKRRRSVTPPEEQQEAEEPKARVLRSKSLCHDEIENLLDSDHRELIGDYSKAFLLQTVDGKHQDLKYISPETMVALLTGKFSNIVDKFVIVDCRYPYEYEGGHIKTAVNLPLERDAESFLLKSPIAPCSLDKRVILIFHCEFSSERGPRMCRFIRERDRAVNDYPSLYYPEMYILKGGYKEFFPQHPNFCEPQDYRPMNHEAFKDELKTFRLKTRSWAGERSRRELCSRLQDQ

[7] = target: T2, Tyrosine-protein phosphatase non-receptor type 1 (Rattus norvegicus); assay: Inhibition of PTP1B in rat L6 cells assessed as insulin-stimulated 2-deoxy-[3H]-deoxy-glucose uptake preincubated for 2 hrs followed by insulin challenge for 30 mins; format: cell-based; how it was run: as §1
[8] = target: T2, Tyrosine-protein phosphatase non-receptor type 1 (Rattus norvegicus); assay: Inhibition of PTP1B in rat L6 cells assessed as insulin-induced Akt phosphorylation at 5 to 10 uM preincubated for 2 hrs followed by insulin challenge for 10 mins by Western blotting analysis; format: cell-based
How it was run: (§2)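 Rat L6 myoblasts were differentiated in DMEM with 2% FBS and used as myotubes 5–7 days later. They were serum-starved 2 h, treated with compound 2 h (0.2% DMSO vehicle), then given 10 nM insulin for 10 min. Lysates were run on 8% SDS-PAGE and immunoblotted for phospho-Akt (Ser473), with β-actin as loading control.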

[9] = target: T2, Tyrosine-protein phosphatase non-receptor type 1 (Rattus norvegicus); assay: Inhibition of PTP1B in rat L6 cells assessed as insulin-induced Akt phosphorylation preincubated for 2 hrs followed by insulin challenge for 10 mins by Western blotting analysis; format: cell-based; how it was run: as §2

Receptor-type tyrosine-protein phosphatase F, sequence (P10586 whole entry): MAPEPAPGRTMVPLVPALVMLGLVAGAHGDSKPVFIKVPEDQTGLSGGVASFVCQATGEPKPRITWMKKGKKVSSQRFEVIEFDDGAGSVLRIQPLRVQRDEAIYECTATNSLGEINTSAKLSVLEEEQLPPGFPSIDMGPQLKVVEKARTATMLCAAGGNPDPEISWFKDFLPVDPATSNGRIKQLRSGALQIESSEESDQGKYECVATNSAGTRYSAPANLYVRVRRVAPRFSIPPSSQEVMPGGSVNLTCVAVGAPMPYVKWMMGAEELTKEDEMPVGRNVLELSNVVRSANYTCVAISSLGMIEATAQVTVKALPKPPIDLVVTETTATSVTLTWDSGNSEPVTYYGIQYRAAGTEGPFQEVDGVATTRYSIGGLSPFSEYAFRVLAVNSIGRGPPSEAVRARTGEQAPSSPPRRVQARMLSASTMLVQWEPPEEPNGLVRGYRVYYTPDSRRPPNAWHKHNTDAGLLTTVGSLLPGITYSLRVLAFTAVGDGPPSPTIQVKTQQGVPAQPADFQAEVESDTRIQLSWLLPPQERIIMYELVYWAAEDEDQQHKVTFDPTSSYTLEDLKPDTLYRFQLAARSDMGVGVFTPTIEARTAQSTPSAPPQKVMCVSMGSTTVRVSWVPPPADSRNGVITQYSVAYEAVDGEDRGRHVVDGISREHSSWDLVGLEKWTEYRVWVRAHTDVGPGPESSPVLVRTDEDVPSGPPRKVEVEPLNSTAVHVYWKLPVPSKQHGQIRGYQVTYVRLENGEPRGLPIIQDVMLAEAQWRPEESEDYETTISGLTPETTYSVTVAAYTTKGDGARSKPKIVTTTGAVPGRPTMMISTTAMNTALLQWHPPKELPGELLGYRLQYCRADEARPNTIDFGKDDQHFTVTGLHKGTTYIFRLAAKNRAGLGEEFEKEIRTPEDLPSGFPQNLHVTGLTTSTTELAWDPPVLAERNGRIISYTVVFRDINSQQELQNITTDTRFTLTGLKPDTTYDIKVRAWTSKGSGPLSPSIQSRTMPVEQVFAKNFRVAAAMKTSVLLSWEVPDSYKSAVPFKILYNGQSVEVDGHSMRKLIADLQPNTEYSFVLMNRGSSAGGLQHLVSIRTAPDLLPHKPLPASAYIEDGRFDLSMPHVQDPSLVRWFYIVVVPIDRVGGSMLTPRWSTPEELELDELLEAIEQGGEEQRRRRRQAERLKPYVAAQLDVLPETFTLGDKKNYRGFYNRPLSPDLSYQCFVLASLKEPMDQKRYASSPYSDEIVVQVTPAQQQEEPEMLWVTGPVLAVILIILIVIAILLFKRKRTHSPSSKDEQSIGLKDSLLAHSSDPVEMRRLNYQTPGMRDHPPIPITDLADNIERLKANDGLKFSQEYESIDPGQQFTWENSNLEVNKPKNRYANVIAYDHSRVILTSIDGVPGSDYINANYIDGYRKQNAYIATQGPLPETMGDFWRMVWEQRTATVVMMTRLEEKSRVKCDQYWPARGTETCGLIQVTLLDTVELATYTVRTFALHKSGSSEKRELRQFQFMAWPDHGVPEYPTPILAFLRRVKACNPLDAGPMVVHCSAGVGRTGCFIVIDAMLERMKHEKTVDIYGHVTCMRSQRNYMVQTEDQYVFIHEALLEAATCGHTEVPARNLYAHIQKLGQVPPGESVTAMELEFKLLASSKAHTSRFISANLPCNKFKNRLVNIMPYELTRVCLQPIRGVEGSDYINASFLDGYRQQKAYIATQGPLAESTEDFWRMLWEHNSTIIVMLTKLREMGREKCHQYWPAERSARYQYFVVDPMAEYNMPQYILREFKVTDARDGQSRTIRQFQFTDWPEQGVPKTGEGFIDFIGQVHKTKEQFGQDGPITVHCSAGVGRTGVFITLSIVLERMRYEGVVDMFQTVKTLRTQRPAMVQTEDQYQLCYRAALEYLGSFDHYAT

inhibition [1]: Dose-dependent effect
IC50 [2]: > 20000 nM
inhibition [3]: 40%
inhibition [4]: inactive
Ratio IC50 (Homo sapiens): 2.6
IC50 [5]: 540 nM
IC50 [6]: 1620 nM
inhibition [7]: Dose-dependent effect
inhibition [8]: Active
inhibition [9]: Dose-dependent effect
Structure (SMILES): O=C(CCc1c[nH]c2ccccc12)N[C@@H](Cc1ccc(OCc2ccccc2)cc1)c1nc(C(=O)Nc2cc(F)ccc2C(=O)O)c(-c2ccccc2)s1

— ChEMBL document CHEMBL2434820, “Design, synthesis, and biological evaluation of novel 2-ethyl-5-phenylthiazole-4-carboxamide derivatives as protein tyrosine phosphatase 1B inhibitors with improved cellular efficacy” (Eur J Med Chem, 2013)
